How the values were obtained:
[1] = target: Transcription initiation factor TFIID subunit 1 (Homo sapiens, UniProt P21675); test: Binding affinity to human partial length TAF1 bromodomain 2 (D1521 to D1656 residues) expressed in bacterial expression system by BROMOscan assay
[2] = target: Bromodomain and PHD finger-containing protein 3 (Homo sapiens, UniProt Q9ULD4); test: Binding affinity to human partial length BRPF3 (E588 to G701 residues) expressed in bacterial expression system by BROMOscan assay
[3] = target: T1, Bromodomain-containing protein 4 (Homo sapiens, UniProt O60885); test: Inhibition of FAM-labeled ZBA248 binding to recombinant human N-terminal His6-tagged BRD4 bromodomain 1 (44 to 168 residues) expressed in Rosetta2 DE3 cells after 30 mins by Flourescence polarization assay; assay type: biochemical
[4] = target: Bromodomain-containing protein 1 (Homo sapiens, UniProt O95696); test: Binding affinity to human partial length BRD1 (E556 to A688 residues) expressed in bacterial expression system by BROMOscan assay
MV4-11 [5] = test: Inhibition of BET bromodomain in human MV4-11 cells assessed as upregulation of p21 protein level after 24 hrs by Western blot method; assay type: cell-based
Procedure, shortened: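 MV4;11 cells were exposed to compound for 24 h and lysed in RIPA buffer with protease inhibitors. Lysates were separated on 4–20% SDS-PAGE, blotted to PVDF and probed for PARP, cleaved PARP and p21, with β-actin as loading control.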

[6] = target: Bromodomain adjacent to zinc finger domain protein 2A (Homo sapiens, UniProt Q9UIF9); test: Binding affinity to human partial length BAZ2A (M1792 to L1905 residues) expressed in bacterial expression system by BROMOscan assay
[7] = target: ATPase family AAA domain-containing protein 2 (Homo sapiens, UniProt Q6PL18); test: Binding affinity to human partial length ATAD2A (Q981 to R1108 residues) expressed in bacterial expression system by BROMOscan assay
ATPase family AAA domain-containing protein 2, sequence (Q6PL18 whole entry, the tested form may be a part): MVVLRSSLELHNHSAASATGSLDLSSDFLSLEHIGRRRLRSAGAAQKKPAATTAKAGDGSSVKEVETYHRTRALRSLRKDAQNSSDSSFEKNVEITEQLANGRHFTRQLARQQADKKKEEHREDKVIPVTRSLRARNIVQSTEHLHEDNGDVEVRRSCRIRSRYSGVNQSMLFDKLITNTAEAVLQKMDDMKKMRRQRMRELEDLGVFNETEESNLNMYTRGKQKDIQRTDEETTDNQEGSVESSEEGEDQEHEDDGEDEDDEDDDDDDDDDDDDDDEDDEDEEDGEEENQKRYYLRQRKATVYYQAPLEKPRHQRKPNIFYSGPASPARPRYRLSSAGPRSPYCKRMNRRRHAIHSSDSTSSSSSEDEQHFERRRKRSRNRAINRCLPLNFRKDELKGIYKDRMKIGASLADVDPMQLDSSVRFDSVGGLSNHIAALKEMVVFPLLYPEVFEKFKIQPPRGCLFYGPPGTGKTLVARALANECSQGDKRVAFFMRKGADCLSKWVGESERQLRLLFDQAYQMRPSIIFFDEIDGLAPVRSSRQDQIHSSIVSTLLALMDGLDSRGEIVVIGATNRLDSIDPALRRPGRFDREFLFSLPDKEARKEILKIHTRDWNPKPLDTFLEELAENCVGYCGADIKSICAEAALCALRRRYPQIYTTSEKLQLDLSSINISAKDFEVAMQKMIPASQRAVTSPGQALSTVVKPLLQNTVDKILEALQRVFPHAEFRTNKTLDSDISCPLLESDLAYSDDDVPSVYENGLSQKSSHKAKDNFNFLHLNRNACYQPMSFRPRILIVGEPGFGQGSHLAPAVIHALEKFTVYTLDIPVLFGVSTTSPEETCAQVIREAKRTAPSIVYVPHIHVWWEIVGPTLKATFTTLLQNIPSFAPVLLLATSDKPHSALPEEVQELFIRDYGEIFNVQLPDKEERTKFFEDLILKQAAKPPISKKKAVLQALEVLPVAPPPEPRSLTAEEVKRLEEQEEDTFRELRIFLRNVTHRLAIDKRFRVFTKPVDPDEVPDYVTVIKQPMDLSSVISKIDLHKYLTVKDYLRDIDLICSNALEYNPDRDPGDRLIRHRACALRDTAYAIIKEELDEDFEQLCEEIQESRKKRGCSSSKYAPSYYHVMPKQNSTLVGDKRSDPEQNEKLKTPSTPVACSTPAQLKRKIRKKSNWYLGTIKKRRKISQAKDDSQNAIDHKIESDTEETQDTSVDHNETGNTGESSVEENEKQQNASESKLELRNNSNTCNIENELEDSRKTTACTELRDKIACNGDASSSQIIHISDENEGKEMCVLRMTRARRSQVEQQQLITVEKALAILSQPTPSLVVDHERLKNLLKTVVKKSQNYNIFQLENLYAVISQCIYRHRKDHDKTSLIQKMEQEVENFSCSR

[8] = target: T2, Bromodomain-containing protein 3 (Homo sapiens, UniProt Q15059); test: Binding affinity to human partial length BRD3 bromodomain 1/2 (P24 to P416 residues) expressed in bacterial expression system by BROMOscan assay
T2 sequence (Q15059 whole entry, the tested form may be a part): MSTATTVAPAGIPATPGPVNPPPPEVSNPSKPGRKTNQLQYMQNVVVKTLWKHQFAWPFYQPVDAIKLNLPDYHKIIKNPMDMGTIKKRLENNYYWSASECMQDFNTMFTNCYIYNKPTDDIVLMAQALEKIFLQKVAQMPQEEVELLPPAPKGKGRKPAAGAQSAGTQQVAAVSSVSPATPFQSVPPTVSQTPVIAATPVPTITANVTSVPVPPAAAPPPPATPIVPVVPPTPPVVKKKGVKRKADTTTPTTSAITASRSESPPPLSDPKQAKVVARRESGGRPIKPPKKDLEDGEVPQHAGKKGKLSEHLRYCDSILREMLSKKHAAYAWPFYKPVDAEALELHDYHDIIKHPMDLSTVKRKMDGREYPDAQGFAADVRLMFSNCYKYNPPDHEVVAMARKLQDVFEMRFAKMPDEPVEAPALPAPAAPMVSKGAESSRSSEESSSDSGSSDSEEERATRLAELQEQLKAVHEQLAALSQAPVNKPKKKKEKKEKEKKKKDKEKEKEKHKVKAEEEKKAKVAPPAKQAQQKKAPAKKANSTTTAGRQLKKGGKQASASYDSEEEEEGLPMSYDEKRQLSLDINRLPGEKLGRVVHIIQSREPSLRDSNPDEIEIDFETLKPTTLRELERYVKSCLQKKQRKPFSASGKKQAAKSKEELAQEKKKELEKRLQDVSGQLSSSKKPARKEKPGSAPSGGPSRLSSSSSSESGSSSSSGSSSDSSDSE

[9] = target: Bromodomain-containing protein 9 (Homo sapiens, UniProt Q9H8M2); test: Binding affinity to human partial length BRD9 (R130 to V259 residues) expressed in bacterial expression system by BROMOscan assay
MV4-11 [10] = test: Inhibition of BET bromodomain in human MV4-11 cells assessed as downregulation of c-myc level after 1 hr by Western blot method; assay type: cell-based
Procedure, shortened: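 MV4;11 cells were treated with a range of compound concentrations for 1 h and lysed in RIPA buffer with protease inhibitors. Lysates were run on 4–20% SDS-PAGE, transferred to PVDF and probed for c-Myc with a specific antibody.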

[11] = target: Histone acetyltransferase KAT2B (Homo sapiens, UniProt Q92831); test: Binding affinity to human partial length PCAF (G715 to D831 residues) expressed in bacterial expression system by BROMOscan assay
Histone acetyltransferase KAT2B, sequence (Q92831 whole entry, the tested form may be a part, canonical isoform): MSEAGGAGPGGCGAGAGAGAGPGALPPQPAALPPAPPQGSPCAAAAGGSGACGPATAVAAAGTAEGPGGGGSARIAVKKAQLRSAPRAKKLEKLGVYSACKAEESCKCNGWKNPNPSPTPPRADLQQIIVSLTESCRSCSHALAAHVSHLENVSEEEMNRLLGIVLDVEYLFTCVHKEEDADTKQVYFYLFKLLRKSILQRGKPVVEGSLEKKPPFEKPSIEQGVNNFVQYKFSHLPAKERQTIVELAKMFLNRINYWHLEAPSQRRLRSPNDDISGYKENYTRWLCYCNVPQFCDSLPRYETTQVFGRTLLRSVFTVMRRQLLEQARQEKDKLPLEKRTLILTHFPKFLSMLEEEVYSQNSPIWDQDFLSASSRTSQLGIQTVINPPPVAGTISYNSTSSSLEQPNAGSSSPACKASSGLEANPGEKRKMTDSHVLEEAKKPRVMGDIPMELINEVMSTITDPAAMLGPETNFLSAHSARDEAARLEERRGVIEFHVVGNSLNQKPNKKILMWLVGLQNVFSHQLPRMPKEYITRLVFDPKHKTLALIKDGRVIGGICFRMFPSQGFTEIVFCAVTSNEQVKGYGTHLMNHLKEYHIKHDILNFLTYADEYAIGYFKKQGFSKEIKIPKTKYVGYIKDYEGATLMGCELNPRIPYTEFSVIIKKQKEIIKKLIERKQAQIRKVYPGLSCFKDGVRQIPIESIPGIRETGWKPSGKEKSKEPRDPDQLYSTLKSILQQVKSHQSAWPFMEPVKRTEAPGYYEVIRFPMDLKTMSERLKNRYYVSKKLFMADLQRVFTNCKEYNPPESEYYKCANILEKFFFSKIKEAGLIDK

[12] = target: T3, Bromodomain testis-specific protein (Homo sapiens, UniProt Q58F21); test: Binding affinity to human partial length BRDT bromodomain 1 isoform b (N21 to E137 residues) expressed in bacterial expression system by BROMOscan assay
Mus musculus [13] = test: Clearance in SCID mouse at 5 mg/kg, iv by LC/MS method; assay type: ADME, organism-based; details: in vivo
HBL-100 = test: Cytotoxicity against human HBL100 cells assessed as cell growth inhibition after 4 days by WST-8 assay; assay type: functional, cell-based; details: HBL-100, 96 h
Procedure, shortened: (§1)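 Breast cancer cells were seeded at 3,000 cells/well, treated with serially diluted compound in medium and cultured for 4 days. Growth was read by WST-8 (10% v/v final, 1–3 h) at 450 nm. Readings were normalized to DMSO-treated cells, and IC50 was obtained by nonlinear regression.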

[14] = AUC (0 to t) in Sprague-Dawley rat at 25 mg/kg, po by LC/MS method; assay type: ADME, organism-based; details: in vivo
Procedure, shortened: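 Sprague Dawley rats were dosed iv at 5 mg/kg or orally at 25 mg/kg, with compound dissolved in 20% (v/v) PCP/70% (v/v) PBS vehicle. Blood was drawn by catheter at 0, 5, 15, 30 min and 1, 2, 4, 6, 8, 24 h and spun to plasma, which was stored at −80 °C. Plasma drug was quantified by a validated LC–MS/MS method, and parameters were derived noncompartmentally.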

[15] = target: T2, Bromodomain-containing protein 3; test: Binding affinity to human partial length BRD3 bromodomain 1 (P24 to E144 residues) expressed in bacterial expression system by BROMOscan assay
[16] = Cmax in SCID mouse at 25 mg/kg, po by LC/MS method; assay type: ADME, organism-based; set-up: dose 25 mg/kg, route oral; details: in vivo
Mus musculus [17] = test: Toxicity in SCID mouse implanted with human MDA-MB-231 cells at 40 mg/kg, po qd measured 2 to 3 times weekly during treatment and weekly post dose; assay type: organism-based; details: in vivo
Procedure, shortened: (§2)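 At ~100 mm3, mice were randomized to treatment or vehicle control. Tumors were measured by electronic calipers. Animals were checked daily for signs of toxicity and weighed 2–3 times weekly on treatment, then at least weekly afterwards.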

[18] = target: Bromodomain-containing protein 2 (Homo sapiens, UniProt P25440); test: Binding affinity to human partial length BRD2 bromodomain 2 isoform 1 (349 to 460 residues) expressed in bacterial expression system by BROMOscan assay
Bromodomain-containing protein 2, sequence (P25440 whole entry, the tested form may be a part, canonical isoform): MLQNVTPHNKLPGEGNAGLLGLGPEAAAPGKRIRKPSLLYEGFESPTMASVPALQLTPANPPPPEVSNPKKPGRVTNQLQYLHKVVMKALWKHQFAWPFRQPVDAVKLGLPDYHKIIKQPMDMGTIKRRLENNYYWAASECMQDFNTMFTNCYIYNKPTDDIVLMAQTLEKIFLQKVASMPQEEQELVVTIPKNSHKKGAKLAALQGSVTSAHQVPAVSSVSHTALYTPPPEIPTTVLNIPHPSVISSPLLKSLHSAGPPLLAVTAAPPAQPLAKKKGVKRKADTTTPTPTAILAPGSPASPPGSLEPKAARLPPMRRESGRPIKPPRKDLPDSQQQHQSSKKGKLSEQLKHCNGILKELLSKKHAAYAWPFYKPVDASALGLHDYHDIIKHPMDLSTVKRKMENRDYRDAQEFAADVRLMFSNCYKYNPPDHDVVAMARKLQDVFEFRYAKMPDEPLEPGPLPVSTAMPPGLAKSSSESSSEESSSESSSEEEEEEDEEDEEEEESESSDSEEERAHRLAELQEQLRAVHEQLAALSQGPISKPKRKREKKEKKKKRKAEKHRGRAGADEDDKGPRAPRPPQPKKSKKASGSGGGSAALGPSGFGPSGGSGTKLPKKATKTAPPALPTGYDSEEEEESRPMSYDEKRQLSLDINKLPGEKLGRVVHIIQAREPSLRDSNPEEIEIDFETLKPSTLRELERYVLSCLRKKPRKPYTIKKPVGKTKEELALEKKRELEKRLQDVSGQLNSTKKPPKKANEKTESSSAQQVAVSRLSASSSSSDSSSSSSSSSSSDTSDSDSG

[19] = target: Histone acetyltransferase KAT2A (Homo sapiens, UniProt Q92830); test: Binding affinity to human partial length GCN5L2 (E726 to K837 residues) expressed in bacterial expression system by BROMOscan assay
[20] = target: T3, Bromodomain testis-specific protein; test: Binding affinity to human partial length BRDT bromodomain 1/2 isoform b (K250 to E382 residues) expressed in bacterial expression system by BROMOscan assay
MV4-11 [21] = test: Antitumor activity against human MV4-11 cells xenografted in SCID mouse assessed as tumor growth inhibition at 50 mg/kg, po qd measured 2 to 3 times weekly during treatment and once weekly post dose; assay type: functional; details: MV4-11, po, read-out: TGI; procedure, shortened: as §2
[22] = target: T1, Bromodomain-containing protein 4; test: Inhibition of FAM-labeled ZBA248 binding to recombinant human N-terminal His6-tagged BRD4 bromodomain 2 (333 to 460 residues) expressed in Rosetta2 DE3 cells after 30 mins by Flourescence polarization assay; assay type: biochemical
SUM-159-PT = test: Cytotoxicity against human SUM159PT cells assessed as cell growth inhibition after 4 days by WST-8 assay; assay type: functional, cell-based; details: 96 h; procedure, shortened: as §1
[23] = target: Bromodomain and WD repeat-containing protein 1 (Homo sapiens, UniProt Q9NSI6); test: Binding affinity to human partial length WDR9 bromodomain 2 (A1310 to E1430 residues) expressed in bacterial expression system by BROMOscan assay
[24] = target: Bromodomain adjacent to zinc finger domain protein 2B (Homo sapiens, UniProt Q9UIF8); test: Binding affinity to human partial length BAZ2B (S2054 to S2168 residues) expressed in bacterial expression system by BROMOscan assay
Peregrin = Peregrin (Homo sapiens, UniProt P55201); test: Binding affinity to human partial length BRPF1 (E627 to G740 residues) expressed in bacterial expression system by BROMOscan assay
Peregrin, sequence (P55201 whole entry, the tested form may be a part): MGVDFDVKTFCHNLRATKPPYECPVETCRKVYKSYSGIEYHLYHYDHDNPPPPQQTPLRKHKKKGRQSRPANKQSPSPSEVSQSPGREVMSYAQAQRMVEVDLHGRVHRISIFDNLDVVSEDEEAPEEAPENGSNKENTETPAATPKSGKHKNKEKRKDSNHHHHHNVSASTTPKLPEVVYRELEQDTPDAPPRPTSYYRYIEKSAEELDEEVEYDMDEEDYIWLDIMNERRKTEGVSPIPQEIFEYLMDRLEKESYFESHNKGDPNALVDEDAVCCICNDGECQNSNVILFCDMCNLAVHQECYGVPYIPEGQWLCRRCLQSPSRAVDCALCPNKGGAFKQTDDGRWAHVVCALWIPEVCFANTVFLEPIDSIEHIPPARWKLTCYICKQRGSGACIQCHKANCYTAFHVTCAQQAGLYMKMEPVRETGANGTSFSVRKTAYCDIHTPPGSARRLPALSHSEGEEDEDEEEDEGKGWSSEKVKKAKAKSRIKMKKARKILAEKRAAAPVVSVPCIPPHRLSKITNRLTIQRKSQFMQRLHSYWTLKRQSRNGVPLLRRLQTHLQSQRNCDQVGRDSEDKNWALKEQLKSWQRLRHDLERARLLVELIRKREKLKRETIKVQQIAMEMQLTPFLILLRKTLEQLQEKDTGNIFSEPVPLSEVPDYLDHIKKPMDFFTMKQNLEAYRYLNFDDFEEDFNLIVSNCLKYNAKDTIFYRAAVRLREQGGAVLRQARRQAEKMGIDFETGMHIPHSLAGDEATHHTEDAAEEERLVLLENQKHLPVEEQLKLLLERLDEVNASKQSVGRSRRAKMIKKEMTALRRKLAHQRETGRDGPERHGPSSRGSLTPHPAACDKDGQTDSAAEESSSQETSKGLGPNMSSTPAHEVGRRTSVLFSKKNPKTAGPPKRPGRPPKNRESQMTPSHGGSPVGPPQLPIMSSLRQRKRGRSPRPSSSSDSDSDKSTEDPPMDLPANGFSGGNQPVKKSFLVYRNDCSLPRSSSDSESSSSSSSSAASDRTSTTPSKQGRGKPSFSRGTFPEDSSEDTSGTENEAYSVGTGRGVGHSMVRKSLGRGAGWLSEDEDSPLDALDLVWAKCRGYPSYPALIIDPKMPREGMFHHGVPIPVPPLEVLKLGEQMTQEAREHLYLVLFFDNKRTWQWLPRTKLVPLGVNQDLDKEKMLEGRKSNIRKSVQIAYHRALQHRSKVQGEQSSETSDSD

Kd [1]: > 4000 nM
Kd [2]: > 4000 nM
IC50 [3]: 28.2 nM
Ki [3]: 8.2 nM
Kd [4]: > 4000 nM
Kd [6]: > 4000 nM
Kd [7]: > 4000 nM
Kd [8]: 0.73 nM
Kd [9]: > 4000 nM
Kd [11]: > 4000 nM
Kd [12]: 15 nM
CL (Mus musculus [13]): 22.7 mL/min/kg
AUC(0-t) [14]: 29500 ng·h/mL
Kd [15]: 2 nM
Cmax [16]: 983 ng/mL
Kd [18]: 0.9 nM
Kd [19]: > 4000 nM
Kd [20]: 9.7 nM
IC50 [22]: 7.2 nM
Ki [22]: 1.4 nM
Kd [23]: > 4000 nM
Kd [24]: > 4000 nM
Kd (Peregrin): > 4000 nM
SMILES: COc1cc2c(cc1-c1c(C)noc1C)[nH]c1nc(C)nc(-c3ccnc4ccccc34)c12
inhibition (MV4-11 [5]): Dose-dependent effect
inhibition (MV4-11 [10]): Dose-dependent effect
IC50 (HBL-100): > 2000 nM
Activity (Mus musculus [17]): Non-Toxic
inhibition in vivo at 50 mg/kg (MV4-11 [21]): > 80%
IC50 (SUM-159-PT): > 2000 nM

Reference: ChEMBL document CHEMBL4184143 (J Med Chem, 2017)
